{"data": "Measurements collected from several papers", "speB": "speB (Escherichia coli, UniProt P60651)", "ASIC1": "Acid-sensing ion channel 1 (ASIC1, Homo sapiens, UniProt P78348)", "note": "Each line is one published result; the experiments were not run side by side."}
{"SMILES": "CN(C)C(=N)N=C(N)N", "target": "speB", "effect on": "enzyme activity", "mode": "inhibitor", "technique": "absorbance", "pH": "pH 8.5", "quantity": "Ki", "value": "1250 µM"}
{"SMILES": "CC[C@H](C)[C@H](NC(=O)[C@@H]1CCCN1C(=O)[C@H](C)NC(=O)[C@@H]1CSSC[C@@H]2NC(=O)[C@H](CC(=O)O)NC(=O)[C@H](CCCNC(=N)N)NC(=O)[C@H](CCC(=O)O)NC(=O)[C@H](CCCNC(=N)N)NC(=O)CNC(=O)[C@H](CC(=O)O)NC(=O)[C@@H]3CSSC[C@H](NC(=O)[C@H](CCC(=O)O)NC(=O)[C@H](CC(C)C)NC(=O)CNC(=O)[C@H](C)NC(=O)[C@H](CSSC[C@H](NC(=O)[C@H](Cc4ccccc4)NC(=O)[C@@H](N)CO)C(=O)N[C@@H](CC(C)C)C(=O)N[C@@H](C(C)C)C(=O)N[C@@H](CCCCN)C(=O)N[C@@H](Cc4c[nH]c5ccccc45)C(=O)N[C@@H](CCCCN)C(=O)N[C@@H](CCC(N)=O)C(=O)N3)NC2=O)C(=O)N[C@@H](Cc2c[nH]c3ccccc23)C(=O)N[C@@H](CCCCN)C(=O)N[C@@H](CCCNC(=N)N)C(=O)N[C@@H](CCCNC(=N)N)C(=O)NCC(=O)N[C@@H](CC(N)=O)C(=O)N[C@@H](CCCCN)C(=O)N[C@@H](CO)C(=O)N[C@@H](CO)C(=O)N[C@@H](C(C)C)C(=O)N1)C(=O)N[C@H](C(=O)O)[C@@H](C)O", "target": "ASIC1", "effect on": "binding", "technique": "SPR", "pH": "pH 7.5", "quantity": "Kd", "value": "0.0277 nM"}
{"SMILES": "CNC(=O)c1ccc(-c2cnn3ccc(C(=O)N(C)c4ccc(Cl)c(C(=O)OC)c4)cc23)cc1", "target": "Casein kinase I isoform delta (CSNK1D, Homo sapiens, UniProt P48730)", "effect on": "enzyme activity", "mode": "inhibitor", "quantity": "IC50", "value": "> 30 µM"}
{"SMILES": "CC(C)=CCN=C(N)N", "target": "speB", "effect on": "enzyme activity", "mode": "inhibitor", "technique": "absorbance", "pH": "pH 8.5", "quantity": "Ki", "value": "8.59 µM"}
{"SMILES": "COc1ccc2[nH]c(C)c(CC[N+](C)(C)C)c2c1", "target": "5-hydroxytryptamine receptor 2C (HTR2C, Homo sapiens, UniProt P28335)", "effect on": "calcium signal", "mode": "agonist", "quantity": "EC50", "value": "> 5 µM"}
{"SMILES": "O=S(=O)(O)c1ccc2c(N=Nc3c(O)ccc4ccccc34)cccc2c1", "target": "Bcl-2-related protein A1 (Mus musculus, UniProt Q07440, C113S/P104K)", "effect on": "ligand displacement", "technique": "FP", "quantity": "Ki", "value": "1.62 µM"}
{"SMILES": "CC[C@H](C)[C@@H]1NC(=O)[C@@H](NC(=O)[C@H](CCC(=O)O)NC(=O)[C@H](CC(N)=O)NC(=O)[C@@H](N)CO)CSSC[C@@H]2NC(=O)[C@@H]3CSSC[C@@H](C(=O)N[C@H](C(=O)N4CCC[C@H]4C(=O)N[C@H](C(=O)N4CCC[C@H]4C(=O)NCC(=O)O)[C@@H](C)CC)C(C)C)NC(=O)[C@H](C(C)C)NC(=O)[C@H](CCC(=O)O)NC(=O)[C@H](Cc4ccccc4)NC(=O)[C@H](CO)NC(=O)[C@H](Cc4c[nH]cn4)NC(=O)[C@H](CCCNC(=N)N)NC(=O)[C@H](CCCNC(=N)N)NC(=O)[C@H](CCCCN)NC(=O)[C@H](Cc4ccc(O)cc4)NC(=O)[C@H](CSSC[C@H](NC(=O)[C@H](CO)NC(=O)[C@H](CC(C)C)NC(=O)[C@H](Cc4c[nH]c5ccccc45)NC(=O)[C@H](CCCCN)NC(=O)[C@H](CCCNC(=N)N)NC1=O)C(=O)N[C@@H](C(C)C)C(=O)N[C@@H](CC(=O)O)C(=O)N[C@@H](CCCNC(=N)N)C(=O)N[C@@H](CCCCN)C(=O)N[C@@H](CC(N)=O)C(=O)N[C@@H](CC(=O)O)C(=O)N3)NC(=O)[C@H](CCC(=O)O)NC(=O)[C@H](CC(C)C)NC(=O)CNC(=O)[C@H](CCC(=O)O)NC2=O", "target": "ASIC1", "effect on": "binding", "technique": "SPR", "quantity": "Kd", "value": "1.4 nM"}
{"SMILES": "CNC(=O)c1ccc(-c2cnn3ccc(C(=O)N(C)c4ccc(Cl)c(C(=O)O)c4)cc23)cc1", "target": "5-hydroxytryptamine receptor 2B (HTR2B, Homo sapiens, UniProt P41595)", "effect on": "cell-free assay", "quantity": "IC50", "value": "> 30 µM"}
